Experimental findings from ChEMBL document CHEMBL1144568, “Synthesis of novel potent hepatitis C virus NS3 protease inhibitors: discovery of 4-hydroxy-cyclopent-2-ene-1,2-dicarboxylic acid as a N-acyl-L-hydroxyproline bioisostere” (Bioorg Med Chem, 2007) are described below.

This test is described as follows: Inhibition of full length HCV NS3/4A protease. Further details: species or system Hepacivirus hominis. In a few lines:
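30 min room-temperature preincubation with inhibitor, then FRET substrate RET S1 at 2 µM final. Activity followed continuously 20 min (ex 355/em 500 nm); IC50 by non-linear fit, Ki derived from IC50.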
What is called Ki is the dissociation constant of the complex between target and ligand, obtained from inhibition or displacement. A higher Ki goes with weaker binding. `CCC[C@H](NC(=O)[C@H]1C[C@H](Oc2cc(-c3ccccc3)nc3cc(OC)ccc23)C=C1C(=O)N[C@H](C(=O)N[C@H](C(=O)OC)C1CCCCC1)C(C)(C)C)C(=O)O` had a Ki greater than 2000 nM.

Regarding `C=C[C@@H]1C[C@]1(NC(=O)[C@@H]1C[C@@H](Oc2cc(-c3ccccc3)nc3cc(OC)ccc23)C=C1C(=O)N[C@H](C(=O)N[C@H](C(=O)NC)C1CCCCC1)C(C)(C)C)C(=O)O`, the Ki worked out at 1.3 nM.

`C=C[C@@H]1C[C@]1(NC(=O)C1CC(Oc2cc(-c3ccccc3)nc3cc(OC)ccc23)C=C1C(=O)N[C@H](C(=O)N[C@H](C(=O)OC)C1CCCCC1)C(C)(C)C)C(=O)OC(C)(C)C` (some centres undefined) returned a Ki greater than 2000 nM. Under `CC[C@H](NC(=O)[C@@H]1C[C@@H](Oc2cc(-c3ccccc3)nc3cc(OC)ccc23)C=C1C(=O)N[C@@H](C(=O)N[C@@H](C(=O)OC)C1CCCCC1)C(C)C)C(=O)O` stands greater than 2000 nM. `CCC[C@H](NC(=O)[C@@H]1C[C@@H](Oc2cc(-c3ccccc3)nc3cc(OC)ccc23)C=C1C(=O)N[C@H](C(=O)N[C@H](C(=O)OC)C1CCCCC1)C(C)(C)C)C(=O)O` gave a Ki of 30 nM.

As for `C=C[C@@H]1C[C@]1(NC(=O)C1CC(Oc2cc(-c3ccccc3)nc3cc(OC)ccc23)C=C1C(=O)N[C@H](C(=O)N(C)[C@H](C(=O)NC)C1CCCCC1)C(C)(C)C)C(=O)O` (some centres undefined), the Ki is greater than 5000 nM.

The compound `C=C[C@@H]1C[C@]1(NC(=O)[C@@H]1C[C@@H](Oc2cc(-c3ccccc3)nc3cc(OC)ccc23)C[C@H]1C(=O)N[C@H](C(=O)N[C@H](C(=O)NC)C1CCCCC1)C(C)(C)C)C(=O)O` registered a Ki of 16 nM. Under `C=C[C@@H]1C[C@]1(NC(=O)[C@H]1C[C@H](Oc2cc(-c3ccccc3)nc3cc(OC)ccc23)C=C1C(=O)N[C@H](C(=O)N[C@H](C(=O)OC)C1CCCCC1)C(C)(C)C)C(=O)O` stands 108 nM; under `C=C[C@@H]1C[C@]1(NC(=O)[C@@H]1C[C@@H](Oc2cc(-c3ccccc3)nc3cc(OC)ccc23)C=C1C(=O)N[C@H](C(=O)N[C@H](C(=O)OC)C1CCCCC1)C(C)(C)C)C(=O)O`, 1.1 nM. For `CC[C@H](NC(=O)C1CC(Oc2cc(-c3ccccc3)nc3cc(OC)ccc23)C=C1C(=O)N[C@H](C(=O)N[C@H](C(=O)OC)C1CCCCC1)C(C)C)C(=O)O` (some centres undefined), the affinity, expressed as Ki, was 523 nM. Compared with the last compound, the Ki is about 480-fold higher. `CC[C@H](NC(=O)C1CC(Oc2cc(-c3ccccc3)nc3cc(OC)ccc23)C=C1C(=O)N[C@H](C(=O)N[C@H](C(=O)OC)C1CCCCC1)C(C)(C)C)C(=O)O` (some centres undefined) yielded a Ki of 503 nM. `CCC[C@H](NC(=O)[C@H]1C[C@H](Oc2cc(-c3ccccc3)nc3cc(OC)ccc23)C=C1C(=O)N[C@H](C(=O)N[C@H](C(=O)OC)C1CCCCC1)C(C)C)C(=O)O` yielded an inhibitory constant (Ki) of 2560 nM.

For the compound `CC[C@H](NC(=O)C1CC(Oc2cc(-c3ccccc3)nc3cc(OC)ccc23)C=C1C(=O)N[C@H](C(=O)N[C@H](C(=O)NC)C1CCCCC1)C(C)(C)C)C(=O)O` (some centres undefined), the affinity, expressed as Ki, was 280 nM. Consider `C=C[C@@H]1C[C@]1(NC(=O)C1CC(Oc2cc(-c3ccccc3)nc3cc(OC)ccc23)C=C1C(=O)N[C@H](C(=O)N[C@H](C(=O)NC)C1CCCCC1)C(C)(C)C)C(=O)OC(C)(C)C` (some centres undefined), for which the Ki is greater than 2000 nM. `C=C[C@@H]1C[C@]1(NC(=O)[C@H]1C[C@H](Oc2cc(-c3ccccc3)nc3cc(OC)ccc23)C=C1C(=O)N[C@H](C(=O)N[C@H](C(=O)NC)C1CCCCC1)C(C)(C)C)C(=O)O` yielded a Ki of 23 nM. Under `CCC[C@H](NC(=O)[C@@H]1C[C@@H](Oc2cc(-c3ccccc3)nc3cc(OC)ccc23)C=C1C(=O)N[C@H](C(=O)N[C@H](C(=O)OC)C1CCCCC1)C(C)C)C(=O)O` stands 102 nM; under `CCC[C@H](NC(=O)C1CC(Oc2cc(-c3ccccc3)nc3cc(OC)ccc23)C=C1C(=O)N[C@H](C(=O)N[C@H](C(=O)NC)C1CCCCC1)C(C)(C)C)C(=O)O` (some centres undefined), 67 nM; under `C=C[C@@H]1C[C@]1(NC(=O)C1CC(Oc2cc(-c3ccccc3)nc3cc(OC)ccc23)C=C1C(=O)N[C@H](C(=O)N[C@H](C(=O)OC)C1CCCCC1)C(C)C)C(=O)O` (some centres undefined), 24 nM. As for `CC[C@H](NC(=O)C1CC(Oc2cc(-c3ccccc3)nc3cc(OC)ccc23)C=C1C(=O)N[C@H](C(=O)OC)C(C)C)C(=O)O` (some centres undefined), the figure is greater than 2000 nM.
